SKN-1 block: suppressors of acrylamide-induced Pgst-4::GFP reporter in worms, primary screen, SKN-1 inhibitor project, whole organism, uHTS, GFP/RFP fluorescence ratio, strain VP596; C. elegans VP596 Pgst-4::GFP/RFP ratio, 24 h; 0.49% of 360,000 active; inhibition, % at 21.8 µM;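 active = interference check ratio from 0.5 to 1.5 plus GFP to RFP signal ratio inhibition reaching or exceeding a fixed threshold, cut at about 30% in these data, passing the limit was not always enough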
Rin1 Abl inh: inhibitors of Rin1-Abl protein binding, primary screen, biochemical, TR-FRET; Tyrosine-protein kinase ABL1 (Homo sapiens) + Ras and Rab interactor 1 (Homo sapiens), …; inhibition, % at 7.35 µM; 0.4% of 360,000 active; AID 588664, 2011; in the data active = inhibition above about 5%, passing the limit was not always enough
Target sequence (P00519 whole entry, looked up): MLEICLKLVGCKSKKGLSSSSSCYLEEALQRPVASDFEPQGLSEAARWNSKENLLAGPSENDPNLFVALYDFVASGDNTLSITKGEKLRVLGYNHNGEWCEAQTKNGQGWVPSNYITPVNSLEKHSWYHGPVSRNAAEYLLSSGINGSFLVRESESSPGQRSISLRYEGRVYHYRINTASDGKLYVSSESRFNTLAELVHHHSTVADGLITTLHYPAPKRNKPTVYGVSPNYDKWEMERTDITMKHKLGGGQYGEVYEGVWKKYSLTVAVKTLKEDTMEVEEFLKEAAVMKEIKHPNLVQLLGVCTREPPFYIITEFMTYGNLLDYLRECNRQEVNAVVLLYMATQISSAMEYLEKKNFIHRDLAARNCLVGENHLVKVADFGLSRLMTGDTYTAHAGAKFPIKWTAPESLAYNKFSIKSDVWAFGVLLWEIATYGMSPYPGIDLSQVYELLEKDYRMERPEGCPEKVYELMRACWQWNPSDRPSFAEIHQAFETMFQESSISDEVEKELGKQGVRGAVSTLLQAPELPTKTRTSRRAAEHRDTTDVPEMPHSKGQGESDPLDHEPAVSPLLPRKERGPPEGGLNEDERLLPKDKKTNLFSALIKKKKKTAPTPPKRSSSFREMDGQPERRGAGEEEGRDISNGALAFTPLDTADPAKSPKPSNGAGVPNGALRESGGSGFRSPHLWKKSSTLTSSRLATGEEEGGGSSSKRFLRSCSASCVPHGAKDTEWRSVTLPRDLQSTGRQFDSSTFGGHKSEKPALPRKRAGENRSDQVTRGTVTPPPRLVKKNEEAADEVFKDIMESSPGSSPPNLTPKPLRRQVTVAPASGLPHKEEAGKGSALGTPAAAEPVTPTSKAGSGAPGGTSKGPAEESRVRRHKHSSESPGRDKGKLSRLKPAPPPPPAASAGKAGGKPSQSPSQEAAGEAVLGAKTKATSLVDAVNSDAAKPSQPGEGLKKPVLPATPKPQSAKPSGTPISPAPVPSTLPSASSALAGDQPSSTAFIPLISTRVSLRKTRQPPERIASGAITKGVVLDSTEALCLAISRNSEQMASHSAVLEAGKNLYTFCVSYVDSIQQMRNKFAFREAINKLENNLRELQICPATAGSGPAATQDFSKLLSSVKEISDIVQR
Target sequence (Q13671 whole entry, looked up): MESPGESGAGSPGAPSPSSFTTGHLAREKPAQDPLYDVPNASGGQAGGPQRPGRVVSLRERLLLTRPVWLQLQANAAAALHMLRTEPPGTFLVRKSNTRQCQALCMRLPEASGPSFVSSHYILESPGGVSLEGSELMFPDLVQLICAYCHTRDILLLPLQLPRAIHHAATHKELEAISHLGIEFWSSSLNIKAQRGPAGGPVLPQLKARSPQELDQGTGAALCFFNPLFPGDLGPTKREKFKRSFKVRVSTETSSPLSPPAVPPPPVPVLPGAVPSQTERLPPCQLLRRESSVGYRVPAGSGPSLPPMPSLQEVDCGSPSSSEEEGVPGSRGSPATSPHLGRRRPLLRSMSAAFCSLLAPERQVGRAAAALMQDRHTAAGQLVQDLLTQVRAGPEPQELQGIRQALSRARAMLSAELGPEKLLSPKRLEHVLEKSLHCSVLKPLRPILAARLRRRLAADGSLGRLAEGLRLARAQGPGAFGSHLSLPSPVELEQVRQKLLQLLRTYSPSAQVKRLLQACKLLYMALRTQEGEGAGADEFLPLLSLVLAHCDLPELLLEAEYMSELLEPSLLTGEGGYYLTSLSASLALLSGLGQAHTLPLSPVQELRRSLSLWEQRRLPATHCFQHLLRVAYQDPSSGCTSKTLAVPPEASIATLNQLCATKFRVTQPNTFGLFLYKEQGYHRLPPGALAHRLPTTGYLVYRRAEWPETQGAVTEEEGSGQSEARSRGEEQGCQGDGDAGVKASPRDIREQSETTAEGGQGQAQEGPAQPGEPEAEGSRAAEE
MT1-MMP act inh: blockers of MT1-MMP proenzyme processing, primary screen, HT1080 RFP-PRO-GFP cells, GFP/RFP fluorescence; Matrix metalloproteinase-14 (Homo sapiens), P50281; GFP/RFP ratio fluorescence, overnight; percent of plate control window, DMSO zero; GFP/RFP ratio change, % at 20 µM; 0.061% of 360,000 active;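 active = GFP/RFP ratio change of at least 30% with cell ATP level not reduced by more than half and red fluorescence within 50% of control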
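Assay system: HT1080 RFP-PRO-GFP cells. Benchmarks: DMSO vehicle wells and RFP-L50D-GFP reporter cell wells. Times: overnight cell settling, then overnight compound exposure, 37 °C, 5% CO2. Compound: 20 µM single dose, 1% DMSO. Read-out basis: GFP/RFP fluorescence ratio.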
TbMetRS inhib: T. brucei MetRS inhibitors, primary screen, biochemical, luminescence. 0.4% of 360,000 active. methionyl-tRNA synthetase (Trypanosoma brucei brucei). purified T. brucei MetRS, ATP depletion, Kinase-Glo luminescence. inhibition, % at 11.9 µM. AID 624268, 2012;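 active = inhibition above a per-plate cutoff of the control wells' mean inhibition plus 3 SD, cut at about 5.5% in these data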
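Assay system: T. brucei methionyl-tRNA synthetase, purified | Medium: HEPES buffer with MgCl2, KCl, DTT, spermine, BSA, pyrophosphatase | Compound: 11.9 µM single point | Incubation: 15 min enzyme-compound preincubation, 2 h reaction, 10 min detection, 25 °C | Measured by: Kinase-Glo luciferase luminescence reporting remaining unconsumed ATP | Measure: % inhibition normalized to control-well medians | Replication: Singlicate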
Arr AP2 block: inhibitors of beta-arrestin/AP2 binding, primary screen, biochemical, GPCR trafficking, flow cytometry | FITC-arrestin peptide / GST-AP2 beads; AP2 beta2 appendage carries R879A mutation | inhibition, % at 10 µM | 0.31% of 340,000 active;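 active = inhibition above a set limit, near 3 SD of compounds lacking own fluorescence, cut at about 54% in these data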
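Assay system: GST-AP2 R879A bound to glutathione beads, E. coli-expressed; Medium: PBS with 0.05% Tween 20 and 0.1% BSA; Also added: fluorescein-tagged arrestin peptide at 50 nM final; Timing: 12 min plus 1 h, RT; Measured by: flow cytometry, FL1 (488/535 nm); Evaluation: percent drop in bead-associated FITC signal.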
Each line names hits and unclear results; the compound was inactive in the other large screens. Compounds with a hit are over-represented: about 1.6% of the library has one in this group of screens.

O=C(Nc1ccc(SC(F)F)cc1)c1ccccc1F	SKN-1 block 41
COc1cc(C)ccc1S(=O)(=O)NC(=O)C1(C)CCN1C(=O)COc1ccc(Cl)cc1 (stereo not given)	none (no result: Arr AP2 block)
O=C(CSc1nc2ccccc2c(=O)[nH]1)Nc1ccc(C(=O)O)cc1	none
CC(OC(=O)/C(C#N)=C/c1ccc(N(C)C)cc1)C(=O)N(C)c1ccccc1 (stereo not given)	SKN-1 block 46
O=C(COC(=O)C1(c2ccccc2F)CCCC1)NCc1ccc2c(c1)OCO2	none
C[C@H](NC(=O)c1[nH]cnc1C(=O)Nc1ccc(Cl)cc1)C(=O)OC(C)(C)C	SKN-1 block 36
CCOC(=O)[C@]12CCC=C1N(Cc1cccc3ccccc13)C(=O)[C@H](CC(=O)NCCC(C)C)C2	none (no result: Rin1 Abl inh, Arr AP2 block)
c1ccc(-c2nc3cc4ccccc4cc3[nH]2)nc1	SKN-1 block 42
Cc1[nH]c2ccccc2c1N=Nc1ccc(F)cc1	SKN-1 block 87
Cc1cccc(C)c1N(CC(=O)Nc1cccc(N(C)S(C)(=O)=O)c1)S(C)(=O)=O	SKN-1 block 37
O=C(NCCOc1ccc(Cl)cc1)c1ccc2ccccc2n1	SKN-1 block 39
CC1(C)CC(=O)C2=C(C1)Nc1ccccc1NC2c1cccs1 (stereo not given)	none
COCCNC(=O)c1ccc(N2CC3CC(C2)c2cccc(=O)n2C3)c(NC(=O)c2ccccc2Br)c1 (stereo not given)	none (no result: Arr AP2 block)
COc1cc(Nc2ccn3nccc3n2)cc(OC)c1OC	none (no result: Arr AP2 block)
CCCCNC(=O)C1CCN(Cc2ccc(OCc3ccccc3)cc2)CC1	none
O=[N+]([O-])c1ccccc1N/N=C/c1c[nH]c2ccccc12	none
COCC(C)n1c(SCC(=O)Nc2ccc3c(c2)OCCO3)nc2ccccc2c1=O (stereo not given)	none
CCc1nc(NCCC(C)C)c(C#N)c2c1CCCC2	SKN-1 block 43
CCOC(=O)N1CCN(C(=O)Nc2ccc(Cl)cc2)CC1	SKN-1 block 35
N/C(=N\OC(=O)CSc1ccccc1)c1ccc([N+](=O)[O-])cc1	SKN-1 block 54
CCN(c1ccccc1)S(=O)(=O)c1ccc(C(=O)N2CCN(c3ccccc3F)CC2)cc1	none (no result: Arr AP2 block)
O=C(CSc1ncnc2scc(-c3ccc(Cl)cc3)c12)NCc1ccc2c(c1)OCO2	SKN-1 block 46
CCOc1cc(OCC)cc(C(=O)N2CCC[C@H]2C(=O)N2CCC[C@H]2C(=O)N(C)Cc2ccccc2)c1	none (no result: Rin1 Abl inh, Arr AP2 block)
O=[N+]([O-])c1ccc2nc(-c3ccc(Cl)cc3)n(OCc3ccccc3)c2c1	SKN-1 block 40.8
Cc1ccc(/C(N)=N/OC(=O)c2ccco2)cc1	SKN-1 block 85
CC1=C/C(=C\c2ccc(Br)o2)C(=O)O1	none
COC(=O)[C@@]12C[C@@H](CC(=O)NCc3cccc4ccccc34)C(=O)N(Cc3ccco3)C1=CCC(C)(C)C2	none (no result: Rin1 Abl inh, Arr AP2 block)
Cc1c(C(=O)N(C)c2ccc(Cl)cc2)cnn1-c1ccccc1	SKN-1 block 38.0
O=C(NC1CCCCCC1)C1CCN(S(=O)(=O)c2ccccc2)CC1	none
Clc1ccc(C=Cc2ccccn2)cc1	SKN-1 block 72
Cc1cc(OCCCCN2C(=O)NC(C)(C)C2=O)cc(C)c1Cl	SKN-1 block 39
CC[n+]1ccccc1/C=C/c1ccc(N(C)C)cc1	SKN-1 block 41
O=c1[nH]c(SCc2ccccc2Cl)nc2[nH]ncc12	none
CN(CCCn1ccc(NC(=O)OCc2ccccc2)nc1=O)CCc1ccccn1	none (no result: Arr AP2 block)
O=C(Nc1ccc(OC(F)F)c(Cl)c1)c1cccc(OC(F)F)c1	SKN-1 block 44.4
Cc1ccc(C)c(NC(=O)/C(C#N)=C/c2ccc[nH]2)c1	SKN-1 block 37
O=c1[nH][nH]c2c1[C@H](CCc1cccc(Cl)c1)O[C@H](CCc1ccccc1)C2	none (no result: Rin1 Abl inh, Arr AP2 block)
COc1ccc2c(c1)c(C(O)CN1CCN(Cc3ccc4c(c3)OCO4)CC1)c(C)n2C (stereo not given)	SKN-1 block 44
c1csc(CSc2nc3ccccc3s2)c1	SKN-1 block 78
O=[N+]([O-])c1ccc(Nc2ccc(Cl)cc2)nc1	SKN-1 block 39
COc1ccc2c3c(ccc2c1)C(=O)/C(=C/O)CC3	none
CCCCCCCCN1C(=O)[C@H](CC(=O)N2CCOCC2)C[C@@]2(C(=O)OC)CC(C)(C)CC=C12	none (no result: Rin1 Abl inh, Arr AP2 block)
COc1cccc(CN(C)C(=O)C2CCCN(C(=O)c3ccc(Cl)cc3)C2)c1 (stereo not given)	none (no result: Arr AP2 block)
O=C(/C=C/c1cn(-c2ccccc2)nc1-c1ccccc1)Nc1ccc(C(=O)O)cc1	none
Cc1cccc(N/C=C/C(=O)c2cccs2)c1C	SKN-1 block 44
[O-]C1=N/[N+](=C/c2ccccc2Cl)CC1	SKN-1 block 35
Cc1nc2sc3c(c2c(=O)n1NC(=O)CCBr)CCCC3	Arr AP2 block 62
COC(=O)c1oc2ccc(Cl)cc2c1-n1cccc1	SKN-1 block 37.4
CN(C)S(=O)(=O)c1cccc(NC(=O)COc2ccccc2C(=O)NCc2ccccc2)c1	none
CC1(C)CC(=O)C=C(c2ccc(COC(=O)C(c3ccccc3)c3ccccc3)cc2)C1=O	none (no result: Arr AP2 block)
O=C(/C=C/c1ccco1)N1CCc2ccccc21	SKN-1 block 58
Cn1c(OCc2ccco2)nc2c1c(=O)n(Cc1ccc(Cl)c(Cl)c1)c(=O)n2C	Arr AP2 block 80.6
O=C(Nc1ccc(Cl)c(Cl)c1)c1ccccc1	SKN-1 block 42.7
CCSc1nnc(-c2ccc(Cl)cc2Cl)o1	SKN-1 block 67
O=C(NCCc1ccc(C(F)(F)F)cc1)C1CCC(=O)N(CCc2cccc(F)c2)C1 (stereo not given)	none
CCOC(=O)[C@]12CCC=C1N(Cc1ccc3c(c1)OCO3)C(=O)[C@H](CC(=O)NCC13CC4CC(CC(C4)C1)C3)C2	none (no result: Rin1 Abl inh, Arr AP2 block)
O=C1C(=Cc2ccc(Br)o2)C(=O)c2ccccc21	Rin1 Abl inh 8.7
COc1ccc(-c2nc3ccc(Br)cn3c2Cc2ccsc2)cc1OC	none (no result: Arr AP2 block)
N#Cc1ccccc1S(=O)(=O)NC(=O)[C@H]1O[C@@H](n2cnc3c(N)ncnc32)[C@H](O)[C@@H]1O	none (no result: Arr AP2 block)
CC(C)Cn1c(N)c(C(=O)COC(=O)c2c(F)cccc2F)c(=O)n(C)c1=O	none
O=C1/C(=C/c2ccco2)SC(=S)N1CC1CCCO1 (stereo not given)	none
